Laboratory results: ChEMBL document CHEMBL2146464, “Structure-activity relationship study of nitrosopyrimidines acting as antifungal agents” (Bioorg Med Chem, 2012)
The source made the active and inactive calls.

Key:
Assay type in all cases: functional, organism-based
[1] = tested on: Aspergillus flavus; assay: Antifungal activity against Aspergillus flavus ATCC 9170 at 0.98 to 250 ug/mL by NCCLS broth microdilution method
Method in brief: (§1)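 MIC by broth microdilution per NCCLS M27-A3/M38-A2 in RPMI-1640 buffered to pH 7.0 with MOPS. Twofold dilutions from 250–0.98 µg/mL, final DMSO ≤1%. Inoculum 1–5 × 10³ CFU/mL. Incubated in a moist dark chamber, 30 °C for Aspergillus and 28–30 °C for dermatophytes. Read visually when control growth allowed. Endpoint is the lowest concentration giving total inhibition of visible growth (MIC100).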

[2] = tested on: Trichophyton mentagrophytes; assay: Antifungal activity against Trichophyton mentagrophytes ATCC 9972 at 0.98 to 250 ug/mL by NCCLS broth microdilution method; method in brief: as §1
[3] = tested on: Candida albicans; assay: Antifungal activity against Candida albicans ATCC 10231 at 0.98 to 250 ug/mL after 48 hrs by NCCLS broth microdilution method
Method in brief: (§2)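 Yeast MIC by NCCLS M27-A3 broth microdilution in RPMI-1640 buffered to pH 7.0 with MOPS. Twofold dilutions of 250–0.98 µg/mL, final DMSO ≤1%. Inoculum 1–5 × 10³ CFU/mL. Incubated at 30 °C in a moist dark chamber. Read visually at 48 h. MIC100 is the lowest concentration with no visible growth versus drug-free control.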

[4] = tested on: Aspergillus niger; assay: Antifungal activity against Aspergillus niger ATCC 9029 at 0.98 to 250 ug/mL by NCCLS broth microdilution method; method in brief: as §1
[5] = tested on: Trichophyton rubrum; assay: Antifungal activity against Trichophyton rubrum CCC 110 at 0.98 to 250 ug/mL by NCCLS broth microdilution method; method in brief: as §1
[6] = tested on: Candida tropicalis; assay: Antifungal activity against Candida tropicalis at 0.98 to 250 ug/mL after 48 hrs by NCCLS broth microdilution method; method in brief: as §2
[7] = tested on: Cryptococcus neoformans; assay: Antifungal activity against Cryptococcus neoformans ATCC 32264 at 0.98 to 250 ug/mL after 48 hrs by NCCLS broth microdilution method; method in brief: as §2
[8] = tested on: Nannizzia gypsea; assay: Antifungal activity against Microsporum gypseum CCC 115 at 0.98 to 250 ug/mL by NCCLS broth microdilution method; method in brief: as §1
[9] = tested on: Aspergillus fumigatus; assay: Antifungal activity against Aspergillus fumigatus ATCC 26934 at 0.98 to 250 ug/mL by NCCLS broth microdilution method; method in brief: as §1

Measured: Activity

COc1nc(N)nc(NCCOCCO)c1N=O
inactive: all assays above

Nc1nc(NC(CO)C(=O)O)c(N=O)c(=O)[nH]1 (centres undefined)
inactive: all assays above

COc1nc(NCCOC(C)=O)nc(Nc2cccc(Cl)c2)c1N=O
inactive: all assays above

Nc1nc(NCc2ccccc2)c(N=O)c(NCc2ccccc2)n1
inactive: all assays above

CC(C)Nc1nc(N)nc(NCc2ccccc2)c1N=O
inactive: all assays above

CCOC(=O)C(C)Nc1nc(N)nc(OC)c1N=O (centres undefined)
inactive: all assays above

C[C@@H]1Nc2nc(N)nc(OCC3CCCCC3)c2NC1=O
inactive: all assays above

COc1nc(N)nc(OC)c1N=O
inactive: all assays above

COc1nc(N)nc(NC23CC4CC(CC(C4)C2)C3)c1N=O
inactive: all assays above

COc1nc(N)c(N=O)c(=O)n1Cc1ccccc1
inactive: all assays above

Nc1nc2c(c(OCC3CCCCC3)n1)NC(=O)[C@H](Cc1ccccc1)N2
inactive: all assays above

Nc1nc(NC2CCCCC2)c(N=O)c(N2CCCCCCCC2)n1
inactive: all assays above

Nc1nc(OCC2CCCCC2)c(N=O)c(OCC2CCCCC2)n1
inactive: all assays above

COc1nc(N)nc2c1NC(=O)CCN2
inactive: all assays above

CCOC(=O)C(Cc1ccccc1)Nc1nc(N)nc(OC)c1N=O (centres undefined)
inactive: all assays above

CCOC(=O)CCNc1nc(N)nc(OC)c1N=O
inactive: all assays above

CCCCNc1nc(N)nc(Nc2ccccc2)c1N=O
inactive: all assays above

CCOC(=O)CCNc1nc(N)nc(Nc2ccccc2)c1N=O
inactive: all assays above

CCC(C)C(Nc1nc(N)[nH]c(=O)c1N=O)C(=O)O (centres undefined)
inactive: all assays above

CCOC(=O)[C@H](C)Nc1nc(N)nc(OCC2CCCCC2)c1N=O
inactive: all assays above

COc1nc(NCCO)nc(Nc2ccccc2)c1N=O
inactive: all assays above
